Reference: publication PMC12238359 (Scientific Reports, 2025)

Tests used:
[1] = molecular target: HDAC1 (Homo sapiens, UniProt Q13547); experiment: HDAC inhibitory assay, HDAC1; format: biochemical
[2] = molecular target: T1, HDAC6 (Homo sapiens, UniProt Q9UBN7); experiment: HDAC inhibitory assay, HDAC6; format: biochemical
T1 sequence (Q9UBN7 1-1215): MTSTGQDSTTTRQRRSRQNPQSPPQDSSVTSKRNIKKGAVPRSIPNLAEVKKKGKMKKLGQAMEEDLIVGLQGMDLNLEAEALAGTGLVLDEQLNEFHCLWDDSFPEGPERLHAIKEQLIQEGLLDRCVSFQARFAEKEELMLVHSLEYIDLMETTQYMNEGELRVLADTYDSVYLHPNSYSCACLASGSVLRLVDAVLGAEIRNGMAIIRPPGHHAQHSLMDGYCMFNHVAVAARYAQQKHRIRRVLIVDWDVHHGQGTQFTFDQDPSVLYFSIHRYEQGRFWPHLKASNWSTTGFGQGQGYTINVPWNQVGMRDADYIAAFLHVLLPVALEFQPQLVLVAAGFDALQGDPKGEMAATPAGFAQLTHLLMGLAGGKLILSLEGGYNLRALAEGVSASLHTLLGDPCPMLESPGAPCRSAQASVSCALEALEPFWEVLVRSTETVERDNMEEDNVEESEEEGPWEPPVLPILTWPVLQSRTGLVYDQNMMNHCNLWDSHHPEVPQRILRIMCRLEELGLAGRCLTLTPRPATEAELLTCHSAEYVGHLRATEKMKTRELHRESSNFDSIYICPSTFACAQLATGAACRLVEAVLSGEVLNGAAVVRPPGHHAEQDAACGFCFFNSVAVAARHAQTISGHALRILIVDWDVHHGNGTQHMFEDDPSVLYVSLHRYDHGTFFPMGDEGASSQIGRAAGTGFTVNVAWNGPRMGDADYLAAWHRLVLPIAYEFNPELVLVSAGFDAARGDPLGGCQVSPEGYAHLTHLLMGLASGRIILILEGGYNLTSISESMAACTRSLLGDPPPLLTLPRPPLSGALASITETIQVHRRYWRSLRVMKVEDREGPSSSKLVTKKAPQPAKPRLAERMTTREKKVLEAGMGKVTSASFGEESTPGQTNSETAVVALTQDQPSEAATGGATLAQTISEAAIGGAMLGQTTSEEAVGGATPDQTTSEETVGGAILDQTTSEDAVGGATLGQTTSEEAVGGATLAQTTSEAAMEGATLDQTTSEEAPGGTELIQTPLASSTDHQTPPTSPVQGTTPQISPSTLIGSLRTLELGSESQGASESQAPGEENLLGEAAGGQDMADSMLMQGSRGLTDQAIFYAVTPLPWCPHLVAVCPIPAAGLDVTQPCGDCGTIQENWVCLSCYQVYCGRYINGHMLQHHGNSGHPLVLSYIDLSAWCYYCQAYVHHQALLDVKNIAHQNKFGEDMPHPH

[3] = tested on: HepG2; experiment: In vitro anti-proliferation assay; format: cell-based
[4] = tested on: acetylated H3/H4; experiment: Western blot of acetylated histone levels in HepG2 cells; format: cell-based; conditions: HepG2, 0.2, 0.5 µM, 24 h
Summary of the method: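 HepG2 cells were exposed to the test compound for 24 h, then lysed in RIPA buffer with protease inhibitors (10 min on ice) and centrifuged at 4 °C. Protein was measured by BCA, and equal amounts were denatured at 100 °C for 5 min. Blots were run on 10–15% SDS-PAGE and transferred to PVDF. Anti-acetyl-H3 was used at 1:1000, overnight at 4 °C, then HRP secondary antibody for 1 h at room temperature, with ECL detection. Bands were quantified against β-actin; mean ± SD of three separate experiments.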

[5] = tested on: HepG2 cells; experiment: Colony formation assay; format: cell-based; conditions: HepG2, 14 days
Summary of the method: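 HepG2 cells were plated at 1000 per well in 6-well plates. After 24 h they were treated with a range of concentrations, with the medium refreshed every other day, and kept in fresh medium for 10–14 days. Colonies were fixed in methanol for 15 min, stained with 0.5% crystal violet for 15 min, photographed and counted manually.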

[6] = tested on: HepG2 cells; experiment: Cell cycle analysis by flow cytometry; format: cell-based; conditions: HepG2, 0.5μM; for G2/M: control 25.34%; for S: control 32.99%; for G0/G1: control 41.67%
[7] = tested on: CDK4 and Cyclin D1; experiment: Western blot of cell cycle regulators; format: cell-based; conditions: HepG2, 24 h
Summary of the method: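 For the immunoblot, HepG2 cells were treated at several concentrations for 24 h and lysed in RIPA buffer with protease inhibitors. Equal BCA-quantified protein was boiled for 5 min and resolved on 10–15% SDS-PAGE, then transferred to PVDF. Blots were blocked in 5% milk, incubated with primary antibody overnight at 4 °C and HRP secondary for 1 h, and detected by ECL. Band densities were quantified, with β-actin as loading control.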

[8] = tested on: HepG2 cells; experiment: Annexin V-FITC/PI apoptosis analysis; format: cell-based; conditions: 48 h
[9] = tested on: Cl-PARP, Cl-caspase 3; experiment: Western blot of apoptotic proteins; format: cell-based; conditions: HepG2, 24 h
Summary of the method: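 Treated HepG2 lysates (24 h exposure, RIPA buffer with protease inhibitors, BCA-normalised) were denatured at 100 °C for 5 min and run on 10–15% SDS-PAGE, then transferred to PVDF. Membranes were blocked in 5% milk, with primary antibody overnight at 4 °C and HRP secondary for 1 h at room temperature, and developed by ECL. Band intensity was normalised to β-actin; mean ± SD of three separate experiments.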

[10] = tested on: HepG2 cells; experiment: Reactive oxygen species; format: cell-based; conditions: HepG2, 24 h
[11] = tested on: γH2AX; experiment: γH2AX immunofluorescence assay; format: cell-based; conditions: HepG2, 24 h, in comparison to SAHA
Summary of the method: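 HepG2 cells were grown on coverslips at 1 × 10^5 per well and treated over a concentration range for 24 h. Cells were fixed in 4% formaldehyde, then blocked and permeabilised in PBS-BSA with 0.3% Triton X-100 for 15 min at room temperature. Anti-γH2AX was applied overnight at 4 °C, then goat anti-rabbit IgG (1:500) for 30 min at room temperature. Nuclei were counterstained with DAPI and imaged by confocal microscopy.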

[12] = tested on: HepG2 cells; experiment: Lactate dehydrogenase; format: cell-based; conditions: HepG2, 24 h
Summary of the method: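 HepG2 cells were seeded at 1 × 10^4 per well and exposed to a range of test compound concentrations for 24 h. Culture supernatant was mixed with LDH detection reagent and kept 30 min in the dark at ambient temperature. OD was read at 490 nm, with each sample in triplicate.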

[13] = tested on: GSDME-N, Cl-caspase3; experiment: Western blot of pyroptosis markers; format: cell-based; conditions: HepG2, 24 h
Summary of the method: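 HepG2 cells were treated 24 h at the indicated concentrations, then lysed in RIPA with protease inhibitors (10 min on ice, 4 °C spin). Protein was measured by BCA, and equal amounts were boiled 5 min at 100 °C, run on 10–15% SDS-PAGE and transferred to PVDF. Membranes were blocked in 5% milk, probed with primaries overnight at 4 °C, then HRP secondary 1 h at room temperature. Detection was by ECL, with densitometry against β-actin; data are mean ± SD of three experiments.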

[14] = tested on: HepG2 xenografts; experiment: HepG2 xenograft model; format: in vivo, BALB/c nude mice
Summary of the method: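 Male BALB/c nude mice, 5–6 weeks old, were housed under SPF conditions (25 °C, 65% humidity, 12-h light/dark). They were implanted subcutaneously with 1 × 10^6 HepG2 cells. […] Excised tumors were immunostained for Ac-H3, Ac-H4, cleaved caspase-3, GSDME-N and Ki67, then image-scored over 5 fields.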

Sequence of HDAC1 (Q13547 whole entry): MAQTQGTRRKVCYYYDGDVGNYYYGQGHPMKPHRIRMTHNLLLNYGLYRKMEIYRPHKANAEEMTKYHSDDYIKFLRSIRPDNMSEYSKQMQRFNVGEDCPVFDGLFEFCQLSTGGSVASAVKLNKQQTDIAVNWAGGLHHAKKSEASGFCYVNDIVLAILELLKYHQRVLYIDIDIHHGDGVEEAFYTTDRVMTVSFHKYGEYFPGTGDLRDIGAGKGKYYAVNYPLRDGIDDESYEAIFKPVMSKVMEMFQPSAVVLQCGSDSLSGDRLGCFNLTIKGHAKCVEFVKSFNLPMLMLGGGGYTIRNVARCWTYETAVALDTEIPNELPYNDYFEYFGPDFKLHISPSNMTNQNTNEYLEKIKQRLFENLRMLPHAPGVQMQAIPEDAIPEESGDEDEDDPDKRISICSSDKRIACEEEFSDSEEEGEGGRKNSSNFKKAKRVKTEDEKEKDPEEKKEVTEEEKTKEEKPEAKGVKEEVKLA

Row | HDAC1 inhibitory activity relative to SAHA [1] | HDAC6 inhibitory activity relative to SAHA [2] | Ac-H3/H4, Cl-caspase3 and GSDME-N in tumor tissues ([14]; IHC at end of treatment) | SMILES | antiproliferative activity, times higher than SAHA [3] [times] | level of acetyl-H3 and H4 [4] | colony formation [5] | G2/M [6] [%] | S [6] [%] | G0/G1 [6] [%] | levels of CDK4 and Cyclin D1 [7] | apoptosis of HepG2 cells ([8]; 0.2 µM) [%] | apoptosis of HepG2 cells ([8]; 0.5 µM) [%] | expression of Cl-PARP, Cl-caspase 3 [9] | ROS levels [10] | nuclear γH2AX levels [11] | LDH release [12] | GSDME N-terminal fragment level [13] | levels of active caspase-3 [13] | tumor growth inhibition ([14]; 10 mg/kg, ip, every two days, three weeks) | Ki67 immunostaining of tumor tissues ([14]; IHC at end of treatment)
1 | tenfold better | eightfold better | – | COc1ccc(N(Cc2csc(-c3ccc(C)cc3)n2)C(=O)CCCCCC(=O)NO)cc1 [Compound 15d, N^1-hydroxy-N^7-(4-methoxyphenyl)-N^7-((2-(4-tolyl)-4-thiazolyl)methyl)heptanediamide] | ~15 | increased the level of acetyl-H3 and H4 in a dose-dependent manner | suppress the formation of colonies in a dose-dependent manner | 24.34 | 18.3 | 57.36 | significantly reduced the levels of CDK4 and Cyclin D1 in a dose-dependent manner | 30 | 41.9 | upregulate the expression of Cl-PARP, Cl-caspase 3 in a dose-dependent manner | dose-dependently increased | induce γH2AX expression at a much lower concentration range | markedly increased | elevated levels of the N-terminal fragment of gasdermin E (GSDME) | elevated | – | –
2 | tenfold better | eightfold better | induced the increase of Ac- H3/H4 | COc1ccc(N(Cc2csc(-c3ccccc3)n2)C(=O)CCCCCC(=O)NO)cc1 [Compound 15a, N^1-hydroxy-N^7-(4-methoxyphenyl)-N^7-((2-phenyl-4-thiazolyl)methyl)heptanediamide] | ~25 | increased the level of acetyl-H3 and H4 in a dose-dependent manner | suppress the formation of colonies in a dose-dependent manner | 22.85 | 13.72 | 61.42 | significantly reduced the levels of CDK4 and Cyclin D1 in a dose-dependent manner | 28.2 | 46.5 | upregulate the expression of Cl-PARP, Cl-caspase 3 in a dose-dependent manner | dose-dependently increased | induce γH2AX expression at a much lower concentration range | markedly increased | elevated levels of the N-terminal fragment of gasdermin E (GSDME) | elevated | superior inhibition observed at 10 mg/kg compared to that of SAHA | dose-dependent reduction in Ki67 immunostaining
